Here are results for 15 compounds from ChEMBL document CHEMBL3352517, “Anti-inflammatory ursane- and oleanane-type triterpenoids from Vitex negundo var. cannabifolia” (J Nat Prod, 2014).

Series [1] is described as follows: (§1) Cytotoxicity against mouse RAW264.7 cells assessed as cell viability at 40 uM by MTT assay. In kind it is cell-based. The conditions noted are these: RAW264.7 cells, read-out: Activity. On the technique in general: Tetrazolium assays rely on reduction of a dye to a coloured formazan, in cell work by metabolically active cells.
Series [2] has as its system RAW264.7. The series can be described thus: Anti-inflammatory activity in mouse RAW264.7 cells assessed as inhibition of lipopolysaccharide-induced nitric oxide production incubated for 24 hrs by Griess reagent based assay. Format: functional, cell-based. As to conditions: RAW264.7, 24 h. The gist of the method: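 LPS-stimulated RAW 264.7 macrophages; NO production read by Griess assay; inhibition expressed as IC50 (μM).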

Series [3] relates to RAW264.7. The description is as §1. In kind it is cell-based. As to conditions: raw264.7, 40 µM.
Series [4] has as its system RAW264.7. Briefly: Anti-inflammatory activity in mouse RAW264.7 cells assessed as inhibition of lipopolysaccharide-induced nitric oxide production at 80 uM incubated for 24 hrs by Griess reagent based assay. Format: functional. The conditions noted are these: RAW264.7, 24 h.

Structures are written as SMILES.

`C[C@H]1[C@H](C)CC[C@]2(C(=O)O)CC[C@]3(C)C(=CC[C@@H]4[C@@]5(C)C[C@@H](O)[C@H](O)C(C)(C)[C@@H]5CC[C@]43C)[C@H]12` [COROSOLIC ACID]: the viability at 40 µM in series [1] was < 70%.

In the case of `CC1(C)CC[C@@]23CC[C@@]4(C)[C@]5(C)CC[C@H]6C(C)(C)[C@H](O)[C@H](O)C[C@]6(C)[C@H]5CC(=O)[C@]4(OC2=O)[C@@H]3C1`, in series [1], the viability at 40 µM was < 70%. Regarding `CC1(C)CC[C@]2(C(=O)O)CC[C@]3(C)C(=CC[C@@H]4[C@@]5(C)C[C@@H](O)[C@@H](O)[C@](C)(CO)[C@@H]5CC[C@]43C)[C@@H]2C1`, the IC50 (as a rule, the concentration that inhibits the measured activity by half) in series [2] came out at 40.5 µM. In addition, the Activity result in series [3] was “Non-toxic”. For `C[C@@H]1CC[C@]2(C(=O)O)CC[C@]3(C)C(=CC[C@@H]4[C@@]5(C)C[C@@H](O)[C@H](O)C(C)(C)[C@@H]5CC[C@]43C)[C@@H]2[C@]1(C)O` [TOMENTIC ACID], in that order: 24.9 µM and “Non-toxic”.

On to `C[C@H]1[C@H](C)CC[C@]2(C(=O)O)CC[C@]3(C)C(=CC[C@@H]4[C@@]5(C)C[C@@H](O)[C@@H](O)C(C)(C)[C@@H]5CC[C@]43C)[C@H]12` [PYGENIC ACID A], for which, in series [1], the viability at 40 µM is < 70%. With `C[C@H]1[C@H](C)CC[C@@]23CC[C@@]4(C)[C@]5(C)CC[C@H]6C(C)(C)[C@H](O)[C@H](O)C[C@]6(C)[C@H]5CC(=O)[C@]4(OC2=O)[C@H]13`, in series [4], the inhibition (in general, the percentage by which the read-out fell short of the control) at 80 µM was < 50%. Moreover, the Activity result in series [3] is “Non-toxic”. With `CC1(C)CC[C@]2(C(=O)O)CC[C@]3(C)C(=CC[C@@H]4[C@@]5(C)C[C@@H](O)[C@@H](O)C(C)(C)[C@@H]5CC[C@]43C)[C@@H]2C1`, the IC50 in series [2] amounted to 27.7 µM. Moreover, the Activity result in series [3] was “Non-toxic”. As for `O=c1c(O)c(-c2ccc(O)c(O)c2)oc2cc(O)cc(O)c12` [QUERCETIN], the IC50 in series [2] turned out to be 16.6 µM.

On to `C[C@H]1[C@H](C)CC[C@]2(C(=O)O)CC[C@]3(C)C(=CC[C@@H]4[C@@]5(C)CC[C@H](O)C(C)(C)[C@@H]5CC[C@]43C)[C@H]12` [URSOLIC ACID], for which, in series [1], the viability at 40 µM is < 70%. With `C[C@@H]1CC[C@]2(C(=O)O)CC[C@]3(C)C(=CC[C@@H]4[C@@]5(C)C[C@@H](O)[C@@H](O)C(C)(C)[C@@H]5CC[C@]43C)[C@@H]2[C@]1(C)O` [EUSCAPHIC ACID], the inhibition at 80 µM in series [4] is < 50%. In addition, in series [3], the Activity entry is “Non-toxic”. In the case of `C[C@H]1[C@H](C)CC[C@@]23CC[C@]4(C)[C@](OC2=O)([C@H](O)C[C@@H]2[C@@]5(C)C[C@@H](O)[C@@H](O)C(C)(C)[C@@H]5CC[C@]24C)[C@H]13`, the IC50 in series [2] was found to be 34 µM. Besides, in series [3], the Activity result is listed as “Non-toxic”.

`C=C1CC[C@]2(C(=O)O)CC[C@]3(C)C(=CC[C@@H]4[C@@]5(C)C[C@@H](O)[C@@H](O)C(C)(C)[C@@H]5CC[C@]43C)[C@@H]2[C@H]1C`: in series [2], the IC50 was determined as 26.1 µM. Moreover, in series [3], the Activity result is recorded as “Non-toxic”.

Regarding `CC1(C)[C@H](O)[C@H](O)C[C@]2(C)[C@H]3CC=C4[C@@H]5C[C@](C)(CO)CC[C@]5(C(=O)O)CC[C@@]4(C)[C@]3(C)CC[C@@H]12`, in series [4], the inhibition at 80 µM was < 50%. The Activity entry in series [3] is reported as “Non-toxic”. Take `C[C@@H]1[C@@H]2C[C@@]3(CC[C@]4(C)[C@@H]5[C@@H]3[C@]1(C)O[C@]5(O)C[C@@H]1[C@@]3(C)C[C@@H](O)[C@@H](O)C(C)(C)[C@@H]3CC[C@]14C)C(=O)O2`: in series [4], the inhibition at 80 µM was < 50%. In addition, in series [3], the Activity entry is given as “Non-toxic”.

For `CC1(C)[C@@H]2C[C@@]3(CC[C@]4(C)[C@@H]5[C@@H]3[C@@H]1O[C@]5(O)C[C@@H]1[C@@]3(C)C[C@@H](O)[C@@H](O)C(C)(C)[C@@H]3CC[C@]14C)C(=O)O2`, the inhibition at 80 µM in series [4] was < 50%. The Activity entry in series [3] is reported as “Non-toxic”.
